Reference: ChEMBL document CHEMBL1208782, “Synthesis and pharmacological validation of a novel series of non-steroidal FXR agonists” (Bioorg Med Chem Lett, 2010)
The source made the active and inactive calls. The rule behind the calls is not given here.

Tests used:
Mus musculus [1] = assay: Reduction in total plasma triglyceride level in db/db mouse at 1-25 mg/kg bid after 12 days; type: functional, organism-based
Procedure, shortened: (§1)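 C57BL/KSK-mLep^db/mLep^db mice were dosed orally at 1, 5 and 25 mg/kg b.i.d. for 12 days. Total plasma triglycerides and total plasma cholesterol were measured, with cholesterol reported as mg/dl. Significance was given at p<0.05, <0.01 and <0.001 levels.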

Mus musculus [2] = assay: Reduction in total plasma cholesterol level in db/db mouse at 1-25 mg/kg bid after 12 days; type: functional, organism-based; procedure, shortened: as §1
[3] = Plasma concentration in db/db mouse at 25 mg/kg bid after 4 hrs by LC/MS-MS analysis; type: ADME, organism-based; parameters: dose 25 mg/kg; details: read-out: Drug uptake
Procedure, shortened: (§2)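 db/db mice were dosed twice daily for 12 days. Plasma and liver concentrations were determined 4 h and 24 h after the last administration.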

[4] = Plasma concentration in db/db mouse at 25 mg/kg bid after 24 hrs by LC/MS-MS analysis; type: ADME, organism-based; parameters: dose 25 mg/kg; details: read-out: Drug uptake; procedure, shortened: as §2
[5] = Drug level in db/db mouse liver at 25 mg/kg bid after 4 hrs by LC/MS-MS analysis; type: ADME, organism-based; parameters: dose 25 mg/kg; details: read-out: Drug uptake; procedure, shortened: as §2
[6] = Drug level in db/db mouse liver at 25 mg/kg bid after 24 hrs by LC/MS-MS analysis; type: ADME, organism-based; parameters: dose 25 mg/kg; details: read-out: Drug uptake
Procedure, shortened: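 C57BL/KSK-mLep^db/mLep^db (db/db) mice dosed orally b.i.d. for 12 days at 1, 5 or 25 mg/kg. Liver concentrations of parent compound measured 24 h after the last administration.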

Bile acid receptor [7] = target: T1, Bile acid receptor (Homo sapiens, UniProt Q96RI1); assay: Agonist activity at human GST-fused FXR LBD assessed as cofactor peptide interaction with receptor ligand binding domain by FRET assay
T1 sequence (Q96RI1 whole entry): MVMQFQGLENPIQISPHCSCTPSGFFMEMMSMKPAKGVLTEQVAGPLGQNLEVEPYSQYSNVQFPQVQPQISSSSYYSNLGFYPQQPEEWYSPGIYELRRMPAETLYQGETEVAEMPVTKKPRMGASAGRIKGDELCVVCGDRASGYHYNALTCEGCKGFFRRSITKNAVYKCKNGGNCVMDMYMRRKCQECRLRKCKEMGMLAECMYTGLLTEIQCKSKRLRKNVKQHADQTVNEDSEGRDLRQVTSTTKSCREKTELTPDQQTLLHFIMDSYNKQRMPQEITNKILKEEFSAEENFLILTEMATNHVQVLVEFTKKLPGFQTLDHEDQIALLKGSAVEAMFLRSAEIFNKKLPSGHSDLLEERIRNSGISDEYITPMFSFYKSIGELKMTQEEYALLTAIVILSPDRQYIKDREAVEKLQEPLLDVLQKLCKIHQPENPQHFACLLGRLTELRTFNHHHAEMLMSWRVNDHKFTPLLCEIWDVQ

[8] = target: T2, Bile acid receptor (Homo sapiens) (UniProt Q96RI1); assay: Agonist activity at human GST-fused FXR LBD assessed as cofactor peptide interaction with receptor ligand binding domain by FRET assay relative to GW-4064
T2 sequence (whole entry): T1 sequence (Q96RI1 whole entry)

Bile acid receptor [9] = target: T1, Bile acid receptor; assay: Agonist activity at human […] FXR LBD expressed in HEK293 cells coexpressing GAL4-DNA bindig domain and pFRluc by mammalian one-hybrid assay; type: functional, cell-based; details: read-out: EC50
[10] = target: T2, Bile acid receptor (Homo sapiens); assay: Agonist activity at human […] FXR LBD expressed in HEK293 cells coexpressing GAL4-DNA bindig domain and pFRluc by mammalian one-hybrid assay relative to GW-4064; type: functional, cell-based
Bile acid receptor [11] = target: T1, Bile acid receptor; assay: Agonist activity at human full length FXR transfected in HEK293 cells coexpressing pTRexDest/pGL2promotor assessed as luciferase activity by direct reporter cellular assay; type: functional, cell-based; details: read-out: EC50
[12] = target: T2, Bile acid receptor (Homo sapiens); assay: Agonist activity at human full length FXR transfected in HEK293 cells coexpressing pTRexDest/pGL2promotor assessed as luciferase activity by direct reporter cellular assay relative to GW-4064; type: functional, cell-based
[13] = Plasma concentration in db/db mouse at 5 mg/kg, po after 5 mins; type: ADME, organism-based; parameters: dose 5 mg/kg, route oral; details: read-out: Drug uptake
Procedure, shortened: (§3)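 Single dose to mice, 5 mg/kg po or 1 mg/kg iv. Plasma was sampled at 5, 10, 30, 90 and 240 min. Only parent compound was measured, in ng/mL.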

[14] = Plasma concentration in db/db mouse at 5 mg/kg, po after 10 mins; type: ADME, organism-based; parameters: dose 5 mg/kg, route oral; details: read-out: Drug uptake; procedure, shortened: as §3
[15] = Plasma concentration in db/db mouse at 5 mg/kg, po after 30 mins; type: ADME, organism-based; parameters: dose 5 mg/kg, route oral; details: read-out: Drug uptake; procedure, shortened: as §3
[16] = Plasma concentration in db/db mouse at 5 mg/kg, po after 90 mins; type: ADME, organism-based; parameters: dose 5 mg/kg, route oral; details: read-out: Drug uptake; procedure, shortened: as §3
[17] = Clearance in db/db mouse at 5 mg/kg, po; type: ADME, organism-based; parameters: dose 5 mg/kg, route oral; details: in vivo
Procedure, shortened: (§4)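 Mice received a single dose of 5 mg/kg po or 1 mg/kg iv. Plasma was sampled at 5, 10, 30, 90 and 240 min and the parent compound alone was measured (ng/mL). Clearance (mL/h/kg), Vd (mL/kg) and oral bioavailability were derived from these plasma profiles.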

[18] = Oral bioavailability in db/db mouse at 5 mg/kg, po; type: ADME, organism-based; details: in vivo
Procedure, shortened: (§5)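 Derived from the single-dose mouse plasma time courses of parent compound, 5-240 min. Dosing was 5 mg/kg po or 1 mg/kg iv. Volume of distribution is in mL/kg, clearance in mL/h/kg, and oral bioavailability in %.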

[19] = Plasma concentration in db/db mouse at 1 mg/kg, iv after 5 mins; type: ADME, organism-based; parameters: dose 1 mg/kg, route intravenous; details: read-out: Drug uptake; procedure, shortened: as §3
[20] = Plasma concentration in db/db mouse at 1 mg/kg, iv after 10 mins; type: ADME, organism-based; parameters: dose 1 mg/kg, route intravenous; details: read-out: Drug uptake; procedure, shortened: as §3
[21] = Plasma concentration in db/db mouse at 1 mg/kg, iv after 30 mins; type: ADME, organism-based; parameters: dose 1 mg/kg, route intravenous; details: read-out: Drug uptake; procedure, shortened: as §3
[22] = Plasma concentration in db/db mouse at 1 mg/kg, iv after 90 mins; type: ADME, organism-based; parameters: dose 1 mg/kg, route intravenous; details: read-out: Drug uptake; procedure, shortened: as §3
[23] = Plasma concentration in db/db mouse at 1 mg/kg, iv after 240 mins; type: ADME, organism-based; parameters: dose 1 mg/kg, route intravenous; details: read-out: Drug uptake; procedure, shortened: as §3
Mus musculus [24] = assay: Volume of distribution in db/db mouse at 1 mg/kg, iv; type: ADME, organism-based; parameters: dose 1 mg/kg, route intravenous; details: in vivo; procedure, shortened: as §5
[25] = Clearance in db/db mouse at 1 mg/kg, iv; type: ADME, organism-based; parameters: dose 1 mg/kg, route intravenous; details: in vivo; procedure, shortened: as §4
Liver [26] = assay: Drug level in db/db mouse liver measured metabolites as carboxylic acid at 5 mg/kg, po after 240 mins; type: ADME, organism-based; parameters: dose 5 mg/kg, route oral; details: in vivo, 4 h
Procedure, shortened: (§6)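 Mice got a single dose, 5 mg/kg po or 1 mg/kg iv. Liver and bile were sampled 240 min after dosing. Parent carboxylic acid, its acyl-glucuronide and its taurine amide were quantified separately, in ng/mL. Glucuronide identity was confirmed by glucuronidase digestion of bile or bile extracts, which regenerated the parent.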

Liver [27] = assay: Drug level in db/db mouse liver measured metabolites as glucuronide at 5 mg/kg, po after 240 mins; type: ADME, organism-based; parameters: dose 5 mg/kg, route oral; details: in vivo, 4 h; procedure, shortened: as §6
Liver [28] = assay: Drug level in db/db mouse liver measured metabolites as taurine amide at 5 mg/kg, po after 240 mins; type: ADME, organism-based; parameters: dose 5 mg/kg, route oral; details: in vivo, 4 h; procedure, shortened: as §6
[29] = Drug level in db/db mouse bile measured metabolites as carboxylic acid at 5 mg/kg, po after 240 mins; type: ADME, organism-based; parameters: dose 5 mg/kg, route oral; details: in vivo, 4 h
[30] = Drug level in db/db mouse bile measured metabolites as glucuronide at 5 mg/kg, po after 240 mins; type: ADME, organism-based; parameters: dose 5 mg/kg, route oral; details: in vivo, 4 h
[31] = Drug level in db/db mouse bile measured metabolites as taurine amide at 5 mg/kg, po after 240 mins; type: ADME, organism-based; parameters: dose 5 mg/kg, route oral; details: in vivo, 4 h; procedure, shortened: as §6
Liver [32] = assay: Drug level in db/db mouse liver measured metabolites as carboxylic acid at 1 mg/kg, iv after 240 mins; type: ADME, organism-based; parameters: dose 1 mg/kg, route intravenous; details: in vivo, 4 h; procedure, shortened: as §6
Liver [33] = assay: Drug level in db/db mouse liver measured metabolites as glucuronide at 1 mg/kg, iv after 240 mins; type: ADME, organism-based; parameters: dose 1 mg/kg, route intravenous; details: in vivo, 4 h; procedure, shortened: as §6
Liver [34] = assay: Drug level in db/db mouse liver measured metabolites as taurine amide at 1 mg/kg, iv after 240 mins; type: ADME, organism-based; parameters: dose 1 mg/kg, route intravenous; details: in vivo, 4 h; procedure, shortened: as §6
[35] = Drug level in db/db mouse bile measured metabolites as carboxylic acid at 1 mg/kg, iv after 240 mins; type: ADME, organism-based; parameters: dose 1 mg/kg, route intravenous; details: in vivo, 4 h
[36] = Drug level in db/db mouse bile measured metabolites as glucuronide at 1 mg/kg, iv after 240 mins; type: ADME, organism-based; parameters: dose 1 mg/kg, route intravenous; details: in vivo, 4 h
[37] = Drug level in db/db mouse bile measured metabolites as taurine amide at 1 mg/kg, iv after 240 mins; type: ADME, organism-based; parameters: dose 1 mg/kg, route intravenous; details: in vivo, 4 h; procedure, shortened: as §6

Structure (SMILES): CC[C@H]1[C@@H](O)[C@@H]2[C@H](CC[C@]3(C)[C@@H]([C@H](C)CCC(=O)O)CC[C@@H]23)[C@@]2(C)CC[C@@H](O)C[C@@H]12 [OBETICHOLIC ACID]
- Activity (Mus musculus [1]): Active
- Activity (Mus musculus [2]): Active
- concentration at 4 h [3]: 2.12 µM
- concentration at 24 h [4]: 3.24 µM
- concentration at 4 h [5]: 13.9 µM
- concentration at 24 h [6]: 16.6 µM

Structure (SMILES): CN(Cc1ccc(C(=O)NCCS(=O)(=O)O)cc1)c1ccc(OCc2c(-c3c(Cl)cccc3Cl)noc2C2CC2)nc1C(F)(F)F
- EC50 (Bile acid receptor [7]): 14 nM
- Efficacy [8]: 105%
- EC50 (Bile acid receptor [9]): 1420 nM
- Efficacy [10]: 57%
- EC50 (Bile acid receptor [11]): 925 nM
- Efficacy [12]: 49%
- concentration at 5 min [13]: 1 ng/mL
- concentration at 10 min [14]: 3 ng/mL
- concentration at 0.5 h [15]: 6 ng/mL
- concentration at 1.5 h [16]: 12 ng/mL
- CL/F [17]: 3280 mL/min/kg
- bioavailability [18]: 5.8%
- concentration at 5 min [19]: 72 ng/mL
- concentration at 10 min [20]: 59 ng/mL
- concentration at 0.5 h [21]: 3 ng/mL
- concentration at 1.5 h [22]: 19 ng/mL
- concentration at 4 h [23]: 8 ng/mL
- Vd (Mus musculus [24]): 31.7 L/kg
- clearance [25]: 190 mL/min/kg
- Drug uptake (Liver [26]): 6 ng/mL
- Drug uptake (Liver [27]): 30 ng/mL
- Drug uptake (Liver [28]): 262 ng/mL
- Drug uptake [29]: 32 ng/mL
- Drug uptake [30]: 1055 ng/mL
- Drug uptake [31]: 32442 ng/mL
- Drug uptake (Liver [32]): 8 ng/mL
- Drug uptake (Liver [33]): 7 ng/mL
- Drug uptake (Liver [34]): 350 ng/mL
- Drug uptake [35]: 12 ng/mL
- Drug uptake [36]: 169 ng/mL
- Drug uptake [37]: 24151 ng/mL
